How the values were obtained:
[1] = target: T1, NAD-dependent protein deacylase sirtuin-6 (Homo sapiens, UniProt Q8N6T7); assay: Activation of N-terminal his-tagged human SIRT6 expressed in Escherichia coli M15 [pREP4] assessed as increase in peptide demyristoylation at 20 uM incubated for 120 mins using Ac-EALPKK(Myr)-AMC substrate by FDL assay relative to control
How it was run: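 Demyristoylation: 1 µM recombinant SIRT6 preincubated with compound for 20 min at 37 °C in 50 mM Tris-HCl pH 8.0, BSA 1 mg/mL, 1 mM DTT, with 10 µM Ac-EALPKK(Myr)-AMC. Started with 1 mM NAD and run 120 min at 37 °C. Developed 120 min at 37 °C with 5 mg/mL trypsin/8 mM nicotinamide. Fluorescence read. Mean ± s.d., triplicate wells, three independent experiments.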

[2] = target: T1, NAD-dependent protein deacylase sirtuin-6; assay: Activation of N-terminal his-tagged human SIRT6 expressed in Escherichia coli M15 [pREP4] assessed as increase in peptide demyristoylation incubated for 120 mins using Ac-EALPKK(Myr)-AMC substrate by FDL assay relative to control
How it was run: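 Demyristoylation: 1 µM recombinant SIRT6 preincubated with compound for 20 min at 37 °C in 50 mM Tris-HCl pH 8.0, BSA 1 mg/mL, 1 mM DTT, with 10 µM Ac-EALPKK(Myr)-AMC. Fluorescence read. Mean ± s.d., triplicate wells, three independent experiments.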

T1 sequence (Q8N6T7 whole entry): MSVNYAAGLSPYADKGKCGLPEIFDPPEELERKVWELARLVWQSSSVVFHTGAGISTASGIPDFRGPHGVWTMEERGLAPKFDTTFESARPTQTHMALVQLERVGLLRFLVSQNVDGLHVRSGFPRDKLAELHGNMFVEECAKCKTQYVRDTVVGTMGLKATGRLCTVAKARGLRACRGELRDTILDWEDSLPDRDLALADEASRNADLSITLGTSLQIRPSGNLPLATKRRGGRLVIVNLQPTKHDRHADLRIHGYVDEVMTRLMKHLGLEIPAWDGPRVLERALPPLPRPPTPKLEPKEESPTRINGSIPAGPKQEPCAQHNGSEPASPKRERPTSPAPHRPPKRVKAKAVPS

Row | SMILES | Activity [1] [%] | EC1.5 [2] [µM]
1 | COc1ccc(-c2cc(C(=O)Nc3ccc(F)cc3[N+](=O)[O-])c3ccccc3n2)cc1OC | 65.7 | 
2 | COC(=O)c1c(NC(=O)c2cc(-c3ccc(OC)c(OC)c3)nc3ccccc23)sc(C)c1C | 101 | 
3 | COc1ccc(-c2cc(C(=O)NCc3ccc(Cl)c(Cl)c3)c3ccccc3n2)cc1OC | 260 | 8.14
4 | CCOC(=O)c1sc(NC(=O)c2cc(-c3ccc(OC)c(OC)c3)nc3ccccc23)nc1C | 90.3 | 
5 | O=C(Nc1cccc(F)c1)c1cc(-c2cc3ccccc3o2)nc2ccccc12 | 216 | 4.86
6 | COc1ccc(-c2cc(C(=O)Nc3c(C)cc(C)cc3C)c3ccccc3n2)cc1OC | 284 | 4.77
7 | O=C(Nc1cccc2ccccc12)c1cc(-c2cc3ccccc3o2)nc2ccccc12 | 119 | 
8 | COc1ccc(-c2cc(C(=O)NCc3ccc(F)cc3)c3ccccc3n2)cc1OC | 168 | 19.5
9 | COc1ccc(-c2cc(C(=O)Nc3ccc(F)c([N+](=O)[O-])c3)c3ccccc3n2)cc1OC | 96.9 | 
10 | O=C(Nc1ccc(Oc2ccccc2)cc1)c1cc(-c2cc3ccccc3o2)nc2ccccc12 | 118 | 
11 | COC(=O)[C@H]1C2CCC(CC2)[C@@H]1NC(=O)c1cc(-c2ccc(OC)c(OC)c2)nc2ccccc12 | 128 | 
12 | O=C(Nc1ccc(Cl)c(Cl)c1)c1cc(-c2cc3ccccc3o2)nc2ccccc12 | 109 | 
13 | COc1ccc(-c2cc(C(=O)Nc3ccc4ccccc4c3)c3ccccc3n2)cc1OC | 139 | 
14 | COc1ccc(-c2cc(C(=O)NC3CCCC3)c3ccccc3n2)cc1OC | 124 | 
15 | COc1cc(NC(=O)c2cc(-c3ccc(OC)c(OC)c3)nc3ccccc23)cc(OC)c1 | 103 | 
16 | COc1ccc(-c2cc(C(=O)Nc3sc(C)c(C)c3C#N)c3ccccc3n2)cc1OC | 95.1 | 
17 | CCOc1ccc(NC(=O)c2cc(-c3cc4ccccc4o3)nc3ccccc23)cc1 | 109 | 
18 | COc1ccc(-c2cc(C(=O)Nc3ccc(Oc4ccccc4)cc3)c3ccccc3n2)cc1OC | 239 | 6.47
19 | COc1ccc(-c2cc(C(=O)Nc3cc(O)c(C(C)(C)C)cc3C(C)(C)C)c3ccccc3n2)cc1OC | 88.6 | 

Row | SMILES | Activity [1] [%] | EC1.5 [2] [µM]
20 | O=C(NCc1ccc(F)cc1)c1cc(-c2cc3ccccc3o2)nc2ccccc12 | 482 | 2.19
21 | COc1ccc(-c2cc(C(=O)NC(c3ccccc3)c3ccccc3)c3ccccc3n2)cc1OC | 276 | 5.97
22 | COc1ccc(-c2cc(C(=O)Nc3nc4ccc(S(C)(=O)=O)cc4s3)c3ccccc3n2)cc1OC | 83.4 | 
23 | COc1ccc(-c2cc(C(=O)NCc3ccccc3)c3ccccc3n2)cc1OC | 107 | 
24 | O=C(NC(c1ccccc1)c1ccccn1)c1cc(-c2cc3ccccc3o2)nc2ccccc12 (stereo not drawn) | 321 | 7.59
25 | COc1ccc(-c2cc(C(=O)Nc3ccc(S(N)(=O)=O)cc3)c3ccccc3n2)cc1OC | 131 | 
26 | COc1cccc(NC(=O)c2cc(-c3ccc(OC)c(OC)c3)nc3ccccc23)c1 | 115 | 
27 | CCCNC(=O)c1cc(-c2ccc(OC)c(OC)c2)nc2ccccc12 | 99 | 
28 | COc1ccc(-c2cc(C(=O)NC34CC5CC(CC(O)(C5)C3)C4)c3ccccc3n2)cc1OC | 86.1 | 
29 | COC(=O)c1c(NC(=O)c2cc(-c3ccc(OC)c(OC)c3)nc3ccccc23)sc2c1CCCC2 | 95.2 | 
30 | COc1cc([N+](=O)[O-])ccc1NC(=O)c1cc(-c2ccc(OC)c(OC)c2)nc2ccccc12 | 101 | 
31 | COC(=O)c1c(-c2ccc(C)cc2)csc1NC(=O)c1cc(-c2ccc(OC)c(OC)c2)nc2ccccc12 | 82.9 | 
32 | O=C(NCc1ccc(Cl)c(Cl)c1)c1cc(-c2cc3ccccc3o2)nc2ccccc12 | 314 | 5.91
33 | CCOC(=O)c1ccccc1NC(=O)c1cc(-c2ccc(OC)c(OC)c2)nc2ccccc12 | 118 | 
34 | COc1ccc(-c2cc(C(=O)Nc3cc(S(N)(=O)=O)ccc3C)c3ccccc3n2)cc1OC | 95.5 | 
35 | COc1ccc(-c2cc(C(=O)N3CCN(C)CC3)c3ccccc3n2)cc1OC | 105 | 
36 | COc1ccc(NC(=O)c2cc(-c3ccc(OC)c(OC)c3)nc3ccccc23)c([N+](=O)[O-])c1 | 87.2 | 
37 | CCN(CC)c1ccc(NC(=O)c2cc(-c3ccc(OC)c(OC)c3)nc3ccccc23)cc1 | 83.3 | 

Now from value to molecule:

Row | Activity [1] [%] | EC1.5 [2] [µM] | SMILES
38 | 85.6 |  | O=C(Nc1cc(C(F)(F)F)ccc1Cl)c1cc(-c2cccnc2)nc2ccccc12
39 | 141 |  | O=C(Nc1cc(C(F)(F)F)ccc1Cl)c1cc(-c2ccco2)nc2ccccc12
40 | 224 | 5.97 | COc1ccc(-c2cc(C(=O)Nc3cccc(Cl)c3Cl)c3ccccc3n2)cc1OC
41 | 166 | 10.3 | CCOc1ccc(NC(=O)c2cc(-c3ccc(OC)c(OC)c3)nc3ccccc23)cc1
42 | 349 | 3.47 | Cc1ccc(C)c(NC(=O)c2cc(-c3cc4ccccc4o3)nc3ccccc23)c1
43 | 104 |  | COc1ccc(-c2cc(C(=O)Nc3ccc(F)cc3)c3ccccc3n2)cc1OC
44 | 287 | 4.96 | O=C(Nc1ccc(C(F)(F)F)cc1Cl)c1cc(-c2cc3ccccc3o2)nc2ccccc12
45 | 762 | 0.85 | O=C(Nc1cc(C(F)(F)F)ccc1Cl)c1cc(-c2cc3ccccc3o2)nc2ccccc12
46 | 98.7 |  | COc1ccc(-c2cc(C(=O)Nc3ccc(Cl)cc3)c3ccccc3n2)cc1OC
47 | 205 | 9.01 | Cc1c(Cl)cccc1NC(=O)c1cc(-c2cc3ccccc3o2)nc2ccccc12
48 | 142 |  | COc1ccc(-c2cc(C(=O)Nc3cccc(F)c3)c3ccccc3n2)cc1OC
49 | 321 | 5.96 | COc1cccc2cc(-c3cc(C(=O)Nc4cc(C(F)(F)F)ccc4Cl)c4ccccc4n3)oc12
50 | 104 |  | COc1ccc(-c2cc(C(=O)Nc3cccc(Cl)c3)c3ccccc3n2)cc1OC
51 | 184 | 18.6 | Cc1ccc(-c2cc(C(=O)Nc3cc(C(F)(F)F)ccc3Cl)c3ccccc3n2)o1
52 | 335 | 5.17 | O=C(Nc1ccc(C(F)(F)F)cc1)c1cc(-c2cc3ccccc3o2)nc2ccccc12
53 | 109 |  | Cc1ccc(-c2cc(C(=O)Nc3cc(C(F)(F)F)ccc3Cl)c3ccccc3n2)cc1
54 | 181 | 7.53 | COc1ccc(-c2cc(C(=O)Nc3ccc(C(F)(F)F)cc3Cl)c3ccccc3n2)cc1OC
55 | 128 |  | COc1ccc(-c2cc(C(=O)Nc3ccccc3Br)c3ccccc3n2)cc1OC
56 | 163 | 20.7 | COc1ccc(-c2cc(C(=O)Nc3cc(C(F)(F)F)ccc3Cl)c3ccccc3n2)cc1
57 | 313 | 5.61 | COc1ccc(-c2cc(C(=O)Nc3cc(C)ccc3C)c3ccccc3n2)cc1OC
58 | 98.3 |  | COc1ccc(-c2cc(C(=O)Nc3ccc(C)cc3)c3ccccc3n2)cc1OC
59 | 141 |  | Cc1ccc(-c2cc(C(=O)Nc3cc(C(F)(F)F)ccc3Cl)c3ccccc3n2)s1

Row | Activity [1] [%] | EC1.5 [2] [µM] | SMILES
60 | 95.2 |  | CCOc1ccccc1NC(=O)c1cc(-c2ccc(OC)c(OC)c2)nc2ccccc12
61 | 101 |  | COc1ccc(-c2cc(C(=O)Nc3ccc(F)c(F)c3)c3ccccc3n2)cc1OC
62 | 105 |  | COc1ccc(-c2cc(C(=O)Nc3ccccc3Cl)c3ccccc3n2)cc1OC
63 | 92.4 |  | COc1ccc(-c2cc(C(=O)Nc3ccccc3F)c3ccccc3n2)cc1OC
64 | 365 | 2.84 | COc1ccc(-c2cc(C(=O)Nc3cc(C(F)(F)F)ccc3Cl)c3ccccc3n2)cc1OC
65 | 199 | 19 | COc1ccc(-c2cc(C(=O)Nc3cccc(Cl)c3C)c3ccccc3n2)cc1OC
66 | 163 | 20.7 | O=C(Nc1cccc(Cl)c1Cl)c1cc(-c2cc3ccccc3o2)nc2ccccc12
67 | 159 | 29.4 | O=C(Nc1cc(C(F)(F)F)ccc1Cl)c1cc(-c2ccc3c(c2)OCCO3)nc2ccccc12
68 | 82.4 |  | O=C(Nc1cc(C(F)(F)F)ccc1Cl)c1cc(C2CCCCC2)nc2ccccc12
69 | 225 | 7.78 | COc1ccc(-c2cc(C(=O)NCc3ccc(C)cc3)c3ccccc3n2)cc1OC
70 | 98.2 |  | COc1ccc(-c2cc(C(=O)Nc3cc([N+](=O)[O-])ccc3Cl)c3ccccc3n2)cc1OC
71 | 76.4 |  | O=C(Nc1cc(C(F)(F)F)ccc1Cl)c1cc(C2CCCC2)nc2ccccc12
72 | 117 |  | COc1ccc(-c2cc(C(=O)Nc3ccc(C)c(Cl)c3)c3ccccc3n2)cc1OC
73 | 108 |  | COc1ccc(-c2cc(C(=O)Nc3ccc(F)c(Cl)c3)c3ccccc3n2)cc1OC
74 | 250 | 6.38 | COc1ccc(-c2cc(C(=O)Nc3cc(C(F)(F)F)cc(C(F)(F)F)c3)c3ccccc3n2)cc1OC
75 | 124 |  | COc1ccc(-c2cc(C(=O)Nc3ccc(C(C)(C)C)cc3)c3ccccc3n2)cc1OC
76 | 91 |  | COc1ccc(-c2cc(C(=O)Nc3nc(-c4ccc(Cl)cc4)cs3)c3ccccc3n2)cc1OC
77 | 92.3 |  | Cc1ccc(-c2cc(C(=O)Nc3cc(C(F)(F)F)ccc3Cl)c3ccccc3n2)c(C)c1
78 | 91.2 |  | COc1ccc(-c2cc(C(=O)Nc3cc(C(F)(F)F)ccc3Cl)c3ccccc3n2)cc1F
79 | 130 |  | O=C(Nc1cc(C(F)(F)F)ccc1Cl)c1cc(-c2cccs2)nc2ccccc12
80 | 142 |  | COc1ccc(-c2cc(C(=O)Nc3ccc(C(F)(F)F)cc3)c3ccccc3n2)cc1OC
81 | 131 |  | COc1ccc(-c2cc(C(=O)Nc3cc(C(C)C)ccc3C)c3ccccc3n2)cc1OC

Reference: ChEMBL document CHEMBL4622973, “Discovery of Potent Small-Molecule SIRT6 Activators: Structure-Activity Relationship and Anti-Pancreatic Ductal Adenocarcinoma Activity” (J Med Chem, 2020)
